Drawing on PubChem BioAssay, this text covers growth inhibition and viability increase for 40 compounds.

Activity calls are given as the source filed them.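 The calls were made as follows, unless noted: active = growth inhibition above a set limit, 3 SD over mean compound inhibition, in both replicates (cut at about 43% in these data); inconclusive = above the limit in only one replicate; inactive = at or below the limit in both replicates.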

A short description of one experiment: S. cerevisiae growth inhibition in restrictive medium, OD615, pilot screen, restrictive growth control, yeast lifespan reduction project (AID 706).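 Also: modified DeaD lifespan yeast strain shifted to restrictive glucose medium.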 The following applies: OD615, 48 h, at 10 µM, active compounds read high. Summed up:
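System: Engineered S. cerevisiae DeaD strain | Buffer or medium: Glucose-based CSMM-D restrictive medium | Schedule: 4 h pre-incubation, 48 h exposure at 30 °C | Technique: Optical density at 615 nm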
`CCOC1CCCCC1NS(=O)(=O)c1ccc(Cl)cc1` (stereo not given): the growth inhibition was 1.71% (inactive).

As to `COc1cccc(CNC(=O)c2ccc(NC(=O)C3CCCO3)cc2)c1` (stereo not given), the growth inhibition is -16.5% (inactive).

As to `Cc1cc2cc(CNC(=O)c3ccc(Br)o3)ccc2[nH]1`, the growth inhibition was -9.17% (inactive).

In the case of `COc1ccc(C2C(C(=O)c3cccs3)=C(O)C(=O)N2c2nnc(C)s2)cc1OC` (stereo not given), the growth inhibition is 9.11% (inactive).

As to `O=C(NCCN1C(=O)C2C3C=CC(C3)C2C1=O)Nc1ccc(Br)cc1` (stereo not given), the growth inhibition was 9.2% (inactive).

In the case of `CC1CCN(c2nc3ccccc3nc2C(C#N)S(=O)(=O)c2ccccc2)CC1` (stereo not given), the growth inhibition was -14.6% (inactive).

Turning to `O=C(COc1ccccc1)Nc1nnc(-c2ccc(Cl)s2)o1`, the growth inhibition was 8.75% (inactive).

Regarding `O=C(Cn1cc2c(n1)CCCC2)NC1CCCCCC1`, the growth inhibition was 2.47% (inactive).

Take `O=C(CCn1c(=O)sc2ccccc21)NCc1ccccc1`: the growth inhibition is -2.52% (inactive).

Take `COc1ccc(CNc2ccc3cn[nH]c3c2)c(OC)c1OC`: the growth inhibition was 1.43% (inactive).

Consider `Cc1ccc(NC(=O)C2CCCN2S(=O)(=O)c2ccc3c(c2)CCC(=O)N3)cc1Cl` (stereo not given), for which the growth inhibition is 8.74% (inactive).

Take `COc1ccc(OC)c(NC(=O)c2c(NC(=O)CNCc3ccco3)sc3c2CCC3)c1`: the growth inhibition was -0.495% (inactive).

On to `C=C(C)CSc1nc2c(cc1C#N)CCC2`, for which the growth inhibition is 21.6% (inactive).

As to `CCOC(=O)c1[nH]c2cc(OC)c(OC)cc2c1NC(=O)c1ccc2c(c1)OCO2`, the growth inhibition is -10.9% (inactive).

Turning to `COC(=O)c1ccccc1Nc1cc(C)nc2nc(C)nn12`, the growth inhibition is 0.455% (inactive).

Regarding `COC(=O)c1ccccc1NC(=O)CSc1nccn1C`, the growth inhibition was 2.94% (inactive).

`O=CN1CCN(C(C(=O)NC2CCCC2)c2ccc(Cl)cc2)CC1` (stereo not given): the growth inhibition is 4.62% (inactive).

As for `O=C(NCCC1=CCCCC1)c1ccc2c(=O)n3c(nc2c1)CCCCC3`, the growth inhibition is -2.77% (inactive).

As to `Cc1ccc(CNC(=O)CCS(=O)(=O)c2cccc3nsnc23)cc1`, the growth inhibition was -1.48% (inactive).

As to `COc1cc(NC(=O)CN2CC(c3ccccc3)CC2=O)cc(OC)c1` (stereo not given), the growth inhibition is -10.4% (inactive).

Consider `Cc1cccc(OCCn2c(=O)n(C)c3ccccc32)c1`, for which the growth inhibition was -5.27% (inactive).

In the case of `C1=C(N2CCOCC2)/C(=C/c2nc3ccccc3[nH]2)CC1`, the growth inhibition is 19.2% (inactive).

Regarding `Nc1nonc1-n1nncc1-c1ccccc1`, the growth inhibition is -13.6% (inactive).

With `O=C1CC(c2ccco2)Sc2nc3ccccc3n21` (stereo not given), the growth inhibition was 13.4% (inactive).

For `CCC1CCCCN1Cc1nc2c(c(=O)n(C)c(=O)n2C)n1Cc1ccccc1` (stereo not given), the growth inhibition was -0.26% (inactive).

Regarding `CCOCCCNC(=O)C(c1ccc(Cl)cc1)N1CCN(C(=O)c2ccco2)CC1` (stereo not given), the growth inhibition is -17.1% (inactive).

Consider `O=C(C1CC1)N1CCc2cc(Br)cc(S(=O)(=O)NCCCN3CCCC3)c21`, for which the growth inhibition was -4.36% (inactive).

As to `COc1ccc(CCN=C2SCC(=O)N2C)cc1OC`, the growth inhibition is 1.86% (inactive).

On to `CCOc1ccccc1NC(=O)C1CCC(CNc2c(N3CCOCC3)c(=O)c2=O)CC1` (stereo not given), for which the growth inhibition is -1.83% (inactive).

`Cc1ccc(-n2c(SCC(=O)NCC3CCCO3)nc3c(c2=O)SCC3)cc1` (stereo not given): the growth inhibition is -16.9% (inactive).

Turning to `O=C(CCS(=O)(=O)c1cccc2nonc12)NCCc1ccccc1`, the growth inhibition was -23.2% (inactive).

Turning to `O=c1c2cc(-c3ccccc3)sc2ncn1/N=C/c1ccco1`, the growth inhibition was 0.525% (inactive).

In the case of `Cc1nnc(NC(=O)CSC2CCCCC2)s1`, the growth inhibition was 17.7% (inactive).

As for `COc1cccc(N2CCN(C3CC(=O)N(c4ccc(Cl)cc4)C3=O)CC2)c1` (stereo not given), the growth inhibition was -2.62% (inactive).

As to `Cc1cc(Nc2cccc(F)c2)n2nc(C)nc2n1`, the growth inhibition was -7.6% (inactive).

As for `CCCCNc1nc2c(c(=O)n(C)c(=O)n2C)n1CCC`, the growth inhibition was -0.415% (inactive).

Consider `Cc1ccc2c(c1)N(CCCC(=O)NCc1ccc3c(c1)OCO3)C(=O)CO2`, for which the growth inhibition is -25.1% (inactive).

On to `Cc1c(C(=O)N2CCC(C(N)=O)CC2)sc(N)c1C#N`, for which the growth inhibition is -8.07% (inactive).

With `Cc1cc(NC(=O)c2cc(CC(C)C)on2)no1`, the growth inhibition was -12.5% (inactive).

Consider `COC(=O)c1nc2n(n1)C(c1cccc(Cl)c1)C1=C(CCCC1=O)N2` (stereo not given), for which the growth inhibition is 7.08% (inactive).

A short description of the next experiment: doxorubicin toxicity protection in MRP-1 cells – H69AR cells, CellTiter-Glo, duplicate, MRP-1 activator project, pilot screen (AID 807;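 active = viability increase at or above a cutoff of the median across tested compounds plus 3 SD, cut at about 8.5% in these data, passing the limit was not always enough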;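 also: compound pretreatment 18-22 h then 72 h combined with doxorubicin; 0% = doxorubicin alone and 100% = vehicle without doxorubicin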). The following applies: H69AR viability with doxorubicin, CellTiter-Glo luminescence; at 10 µM; active compounds read high.
Turning to `CCOC1CCCCC1NS(=O)(=O)c1ccc(Cl)cc1` (stereo not given), the viability increase was -3.23% (inactive).

`COc1cccc(CNC(=O)c2ccc(NC(=O)C3CCCO3)cc2)c1` (stereo not given): the viability increase is 0.53% (inactive).

With `Cc1cc2cc(CNC(=O)c3ccc(Br)o3)ccc2[nH]1`, the viability increase is -1.33% (inactive).

In the case of `COc1ccc(C2C(C(=O)c3cccs3)=C(O)C(=O)N2c2nnc(C)s2)cc1OC` (stereo not given), the viability increase is 1.59% (inactive).

As for `O=C(NCCN1C(=O)C2C3C=CC(C3)C2C1=O)Nc1ccc(Br)cc1` (stereo not given), the viability increase is -1.13% (inactive).

Turning to `CC1CCN(c2nc3ccccc3nc2C(C#N)S(=O)(=O)c2ccccc2)CC1` (stereo not given), the viability increase was -2.55% (inactive).

In the case of `O=C(COc1ccccc1)Nc1nnc(-c2ccc(Cl)s2)o1`, the viability increase was -1.36% (inactive).

For `O=C(Cn1cc2c(n1)CCCC2)NC1CCCCCC1`, the viability increase was -1.14% (inactive).

Turning to `O=C(CCn1c(=O)sc2ccccc21)NCc1ccccc1`, the viability increase was -0.79% (inactive).

Take `COc1ccc(CNc2ccc3cn[nH]c3c2)c(OC)c1OC`: the viability increase is -2.25% (inactive).

As for `Cc1ccc(NC(=O)C2CCCN2S(=O)(=O)c2ccc3c(c2)CCC(=O)N3)cc1Cl` (stereo not given), the viability increase was 3.52% (inactive).

Consider `COc1ccc(OC)c(NC(=O)c2c(NC(=O)CNCc3ccco3)sc3c2CCC3)c1`, for which the viability increase was -3.56% (inactive).

Turning to `C=C(C)CSc1nc2c(cc1C#N)CCC2`, the viability increase was 1.11% (inactive).

Regarding `CCOC(=O)c1[nH]c2cc(OC)c(OC)cc2c1NC(=O)c1ccc2c(c1)OCO2`, the viability increase is -1.41% (inactive).

With `COC(=O)c1ccccc1Nc1cc(C)nc2nc(C)nn12`, the viability increase was -3.74% (inactive).

As for `COC(=O)c1ccccc1NC(=O)CSc1nccn1C`, the viability increase was -0.69% (inactive).

In the case of `O=CN1CCN(C(C(=O)NC2CCCC2)c2ccc(Cl)cc2)CC1` (stereo not given), the viability increase is -1.14% (inactive).

In the case of `O=C(NCCC1=CCCCC1)c1ccc2c(=O)n3c(nc2c1)CCCCC3`, the viability increase is -1.07% (inactive).

With `Cc1ccc(CNC(=O)CCS(=O)(=O)c2cccc3nsnc23)cc1`, the viability increase was -1.57% (inactive).

For the compound `COc1cc(NC(=O)CN2CC(c3ccccc3)CC2=O)cc(OC)c1` (stereo not given), the viability increase was 0.18% (inactive).

`Cc1cccc(OCCn2c(=O)n(C)c3ccccc32)c1`: the viability increase was -2.39% (inactive).

As to `C1=C(N2CCOCC2)/C(=C/c2nc3ccccc3[nH]2)CC1`, the viability increase was -4.25% (inactive).

With `Nc1nonc1-n1nncc1-c1ccccc1`, the viability increase was -1.04% (inactive).

`O=C1CC(c2ccco2)Sc2nc3ccccc3n21` (stereo not given): the viability increase was -3.98% (inactive).

For `CCC1CCCCN1Cc1nc2c(c(=O)n(C)c(=O)n2C)n1Cc1ccccc1` (stereo not given), the viability increase is 3.7% (inactive).

Regarding `CCOCCCNC(=O)C(c1ccc(Cl)cc1)N1CCN(C(=O)c2ccco2)CC1` (stereo not given), the viability increase is -2.12% (inactive).

For `O=C(C1CC1)N1CCc2cc(Br)cc(S(=O)(=O)NCCCN3CCCC3)c21`, the viability increase is -2.47% (inactive).

Turning to `COc1ccc(CCN=C2SCC(=O)N2C)cc1OC`, the viability increase is -0.79% (inactive).

`CCOc1ccccc1NC(=O)C1CCC(CNc2c(N3CCOCC3)c(=O)c2=O)CC1` (stereo not given): the viability increase is -0.66% (inactive).

On to `Cc1ccc(-n2c(SCC(=O)NCC3CCCO3)nc3c(c2=O)SCC3)cc1` (stereo not given), for which the viability increase was -1.96% (inactive).

On to `O=C(CCS(=O)(=O)c1cccc2nonc12)NCCc1ccccc1`, for which the viability increase was -3.1% (inactive).

In the case of `O=c1c2cc(-c3ccccc3)sc2ncn1/N=C/c1ccco1`, the viability increase was -2.49% (inactive).

On to `Cc1nnc(NC(=O)CSC2CCCCC2)s1`, for which the viability increase is -0.77% (inactive).

As to `COc1cccc(N2CCN(C3CC(=O)N(c4ccc(Cl)cc4)C3=O)CC2)c1` (stereo not given), the viability increase was -0.33% (inactive).

For `Cc1cc(Nc2cccc(F)c2)n2nc(C)nc2n1`, the viability increase was -2.42% (inactive).

For `CCCCNc1nc2c(c(=O)n(C)c(=O)n2C)n1CCC`, the viability increase was 0.36% (inactive).

On to `Cc1ccc2c(c1)N(CCCC(=O)NCc1ccc3c(c1)OCO3)C(=O)CO2`, for which the viability increase is -6.26% (inactive).

With `Cc1c(C(=O)N2CCC(C(N)=O)CC2)sc(N)c1C#N`, the viability increase is -0.41% (inactive).

In the case of `Cc1cc(NC(=O)c2cc(CC(C)C)on2)no1`, the viability increase was -1.75% (inactive).

On to `COC(=O)c1nc2n(n1)C(c1cccc(Cl)c1)C1=C(CCCC1=O)N2` (stereo not given), for which the viability increase was -2.99% (inactive).
